In the library only some 1.3% were active in any assay of this set; here they are far more common.
S1P4 agonist = agonists of human S1P4 receptor; S1P4-expressing cell line, agonist reporter assay; O95977; AID 1509; 0.35% of 220,000 active; activation, % at 4.98 µM; in the data active = activation above about 11%;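 also: 0% = DMSO vehicle and 100% = reference agonist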
Hsp70 act = Hsp70 transcriptional activation, primary screen | HeLa Hsp70 promoter luciferase reporter, luminescence; scaled: vehicle 0, proteasome-inhibitor control 100% | activation, % at 10 µM | 0.04% of 200,000 active;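 active = activation above the mean across all tested compounds plus 3 SD, cutoff set per campaign, cut at about 5.5% in these data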;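 also: 100% = MG132 at 30 µM as the positive control and 0% = DMSO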
S1P3 antagonist = S1P3 (human) receptor antagonism | Q99500 | AID 485 | CHO S1P3 NFAT-BLA reporter, FRET fluorescence, antagonist mode | 0.27% of 170,000 active | inhibition, % at 4.98 µM;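 active = inhibition above the plate cutoff, the mean inhibition of test wells on that plate plus 3 SD, cut at about 28% in these data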;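 also: cells challenged with S1P at its EC80 of 0.8 µM; blue over green emission ratio from cleaved BLA substrate after 4 h stimulation; 0% = S1P-stimulated wells and 100% = unstimulated DMSO-only wells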
Target sequence (Q99500 whole entry, looked up): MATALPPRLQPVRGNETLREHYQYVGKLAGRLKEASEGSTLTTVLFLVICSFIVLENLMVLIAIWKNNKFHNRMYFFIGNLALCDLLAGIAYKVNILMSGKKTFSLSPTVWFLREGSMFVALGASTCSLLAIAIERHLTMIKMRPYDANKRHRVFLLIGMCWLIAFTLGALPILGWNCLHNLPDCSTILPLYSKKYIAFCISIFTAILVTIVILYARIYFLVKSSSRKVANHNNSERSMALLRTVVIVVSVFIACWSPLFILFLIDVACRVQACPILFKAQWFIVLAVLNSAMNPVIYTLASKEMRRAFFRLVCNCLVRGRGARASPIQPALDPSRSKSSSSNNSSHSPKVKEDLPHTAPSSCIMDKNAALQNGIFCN
Dynein cargo inh = dynein cargo transport inhibition | z-score, hits read low | 3617.4 mouse cells, GR-EGFP nuclear translocation imaging; test concentration mostly 20 µM; stimulated with dexamethasone, 1 µM; hits give low values | 0.47% of 220,000 active;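 active = plate z-score of nuclear minus cytoplasmic receptor signal below a set negative limit, without overly bright fluorescence or cell loss, cut at about -3.5 in these data, passing the limit was not always enough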;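 also: z-score of nuclear minus cytoplasmic ring GR-EGFP intensity difference per well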
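medium = tetracycline-free induction medium containing charcoal-stripped FBS | also added = 1.0 µM final dexamethasone stimulus | schedule = 48 h induction, 1 h compound, 30 min dex at 37 °C | technique = fixed, Hoechst-stained cells imaged at 10x for EGFP | measure = GR-EGFP nuclear translocation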
S1P4 antagonist = antagonists of human S1P4 receptor. O95977. S1P4-expressing cells, antagonist mode, reporter read-out. inhibition, % at 4.98 µM. 0.26% of 220,000 active. AID 1510; in the data active = inhibition above about 29%;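 also: 0% = wells stimulated with agonist and 100% = vehicle wells without agonist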
Mdm2 ligase inh = Mdm2 E3 ligase (human) inhibition; cell-based MDM2 ubiquitination luciferase reporter, 2 h; 0 = plate control, 100 = twice control, blank-subtracted; Q00987; 0.11% of 210,000 active; signal enhancement, % at 5 µM;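 active = signal enhancement of 30% or more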;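 also: luminescence tracks abundance of the self-degrading MDM2-luciferase fusion protein; higher signal means inhibition of MDM2 E3 ligase activity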
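test system = mammalian cells stably expressing self-ubiquitinating, self-degrading MDM2 E3–luciferase fusion | quantity = 2000 cells/well | incubation = cell settling 4 h, compound treatment 2 h, both 37 °C | signal = luminescence with SteadyLite reagent, 15 min at room temperature | evaluation = % enhancement relative to plate controls after blank subtraction | benchmarks = plate controls and plate blanks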
Dynein confirm = dynein cargo transport inhibition, confirmation; shares compounds with Dynein cargo inh; 3617.4 GR-EGFP nuclear translocation imaging, dexamethasone-induced; calls only at 20 µM; 69% of 1,000 active; AID 463116;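 active = inhibition of receptor movement into the nucleus at or above a set limit in both runs, with normal cell brightness and cell count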;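 also: dexamethasone at 1 µM final in well for 30 min; nuclear minus cytoplasmic GR-EGFP mean intensity difference in channel 2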
S1P4 ag conf = human S1P4 agonism, confirmation; activation, % at 4.98 µM; S1P4 agonist cell-based reporter assay; shares compounds with S1P4 agonist; AID 1523; 7% of 740 active; in the data active = activation above about 12%;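 also: 0% = vehicle and 100% = full reference agonist response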
S1P1 agonist = activates human S1P1, counter-screen for S1P4 agonists; shares compounds with S1P4 agonist; S1P1 agonist cell-based assay, activation; activation, % at 4.98 µM; 4% of 740 active; in the data active = activation above about 21%;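 also: 0% = vehicle wells and 100% = reference agonist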
S1P4 antag conf = human S1P4 antagonism, confirmation | S1P4-expressing cell line, antagonist mode, reporter read-out | 71% of 520 active | shares compounds with S1P4 antagonist | inhibition, % at 4.98 µM | AID 1524; in the data active = inhibition above about 30%
S1P1 antagonist = human S1P1 antagonism as S1P4 antagonist counter-screen; 37% of 520 active; inhibition, % at 4.98 µM; AID 1564; cell-based S1P1 antagonist counterscreen, inhibition; shares compounds with S1P4 antagonist; in the data active = inhibition above about 40%;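 also: receptor stimulated with S1P near its EC80; 0% = agonist stimulated wells and 100% = vehicle only wells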
* marks the source's active call; other numbers are inactive results; nt = not tested or not shown; + = active, no number.

SMILES | S1P4 agonist | Hsp70 act | S1P3 antagonist | Dynein cargo inh | S1P4 antagonist | Mdm2 ligase inh | others
Cc1ccccc1OCCCn1cc(C(=O)C(=O)N2CCOCC2)c2ccccc21 | 2 | 0 | 14 | -1.3 | -25 | 19
COc1ccc(CN2C(=O)NC(=O)/C(=C\c3cc(OC)c(OC)c(OC)c3)C2=O)cc1 | 2 | 0 | -4 | -0.11 | -3 | -1
CCC1(OC(=O)CN)C(=O)OCc2c1cc1n(c2=O)Cc2cc3ccccc3nc2-1 (stereo unspecified) | 3 | nt | 15 | -0.88 | 92* | -41 | S1P4 antag conf=64*;S1P1 antagonist=24
CCCCn1c(NC(=O)c2ccco2)c(C(=O)OCC)c2nc3ccccc3nc21 | -1 | 0 | -15 | 2.2 | 31* | 1 | S1P4 antag conf=16;S1P1 antagonist=5
c1ccc(-c2nnc(C3CC(c4cccnc4)=NO3)o2)cc1 (stereo unspecified) | nt | nt | nt | 0.49 | nt | 5
CCOc1ccc(N2C(=O)NC(=O)/C(=C\c3cc(OC)c(OC)cc3[N+](=O)[O-])C2=O)cc1 | 0 | 0 | 1 | -0.28 | -2 | 1
COc1ccc(N2C(=O)NC(=O)/C(=C/c3ccc([N+](=O)[O-])s3)C2=O)cc1 | 0 | nt | -2 | -5.3* | 0 | 0 | Dynein confirm=+
COc1ccc(CCNC2CCCCC2)cc1OC | -1 | 0 | -13 | -1 | -12 | -18
CCOC(=O)c1sc(/N=C/c2c(O)n(-c3ccccc3)c(=O)[nH]c2=O)c(C#N)c1C | 13* | 0 | nt | 1 | 12 | -9 | S1P4 ag conf=-2;S1P1 agonist=-2
CN1CCN(c2ccc([N+](=O)[O-])c(SCCO)c2)CC1 | 1 | 0 | -18 | -0.45 | -9 | 5
CC1=CC2/C=C(\C)CCC(O)C(O)/C=C/C(=O)C23C(=O)NC(CC(C)C)C3C1C (stereo unspecified) | -1 | 3 | 7 | 0.086 | 64* | 4 | S1P4 antag conf=114*;S1P1 antagonist=23
Cc1cccc(-n2c(O)c(C)c(=O)[nH]c2=S)c1 | 56* | 0 | -8 | -0.24 | -6 | -12 | S1P4 ag conf=-2;S1P1 agonist=1
Cc1cccc(-n2c(O)c(C=Nc3ccc(Br)cn3)c(=O)[nH]c2=O)c1 | 1 | 0 | -3 | -0.64 | -1 | 1
CCOCCCNC(=O)CN1C2CCC1CC(O)(c1ccc(OC)cc1)C2 (stereo unspecified) | 2 | 0 | 12 | 0.05 | 7 | -10
CC[n+]1c(/C=C/C=C/c2ccc(N(C)C)cc2)sc2ccccc21 | 1 | nt | -6 | -3.7* | -6 | -10 | Dynein confirm=+
C/C1=C\[C@@H](C)C/C=C/[C@H]2[C@@H]3O[C@]3(C)[C@@H](C)[C@H]3[C@H](Cc4c[nH]c5ccccc45)NC(=O)[C@]32C(=O)/C=C/C(=O)[C@@H]1O | -1 | 0 | 22 | -3.2 | 33* | 33* | S1P4 antag conf=59*;S1P1 antagonist=25
COc1cccc(N2C(=O)NC(=O)/C(=C/c3ccc([N+](=O)[O-])s3)C2=O)c1 | -1 | nt | -6 | -5.6* | 23 | -1 | Dynein confirm=+
COc1ccccc1N1C(=O)NC(=O)/C(=C/c2ccc([N+](=O)[O-])s2)C1=O | 0 | nt | 1 | -5.8* | -3 | -2 | Dynein confirm=+
C=CCn1c(O)c(C(C)=Nc2cc(OC)ccc2OC)c(=O)[nH]c1=O | -1 | 0 | -4 | -0.74 | -11 | 5
COc1ccc(CN2C(=O)NC(=O)/C(=C/c3ccc([N+](=O)[O-])s3)C2=O)cc1 | -1 | nt | -9 | -4.3* | 0 | -21 | Dynein confirm=+
CC[C@@]1(O)C(=O)OCc2c1cc1n(c2=O)Cc2cc3c(NC(=O)CN)cccc3nc2-1 | 0 | nt | -2 | 0.97 | -5 | -5
COc1cc(/C=C(/C)[N+](=O)[O-])ccc1OCc1ccccc1Cl | -1 | 0 | -23 | -2 | 54* | -2 | S1P4 antag conf=120*;S1P1 antagonist=148*
CNC(=O)OCCc1n(C)cc[n+]1C | 2 | 0 | 2 | 0.039 | -35 | 10
CC(C)(C)NC(=S)N1CCn2cccc2C1c1cccnc1 (stereo unspecified) | -1 | 0 | 5 | -0.2 | 4 | -13

Screening results as filed in PubChem BioAssay.
